According to ChEMBL document CHEMBL1149591, “QSAR studies and pharmacophore identification for arylsubstituted cycloalkenecarboxylic acid methyl esters with affinity for the human dopamine transporter” (Bioorg Med Chem, 2007):

biological target: Sodium-dependent dopamine transporter (Homo sapiens, UniProt Q01959); assay: Inhibition of human DAT expressed in COS1 cells; format: cell-based, COS-1; details: read-out: -Log Ki (converted)
How it was run: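 COS-1 cells stably transfected with hDAT (pIRES, Blasticidin selection), grown in DMEM/10% FCS at 37 °C, 5% CO2. Membranes homogenized in 150 mM NaCl/50 mM Tris/20 mM EDTA, resuspended in PBSCM.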

Chain of Sodium-dependent dopamine transporter (Q01959 whole entry): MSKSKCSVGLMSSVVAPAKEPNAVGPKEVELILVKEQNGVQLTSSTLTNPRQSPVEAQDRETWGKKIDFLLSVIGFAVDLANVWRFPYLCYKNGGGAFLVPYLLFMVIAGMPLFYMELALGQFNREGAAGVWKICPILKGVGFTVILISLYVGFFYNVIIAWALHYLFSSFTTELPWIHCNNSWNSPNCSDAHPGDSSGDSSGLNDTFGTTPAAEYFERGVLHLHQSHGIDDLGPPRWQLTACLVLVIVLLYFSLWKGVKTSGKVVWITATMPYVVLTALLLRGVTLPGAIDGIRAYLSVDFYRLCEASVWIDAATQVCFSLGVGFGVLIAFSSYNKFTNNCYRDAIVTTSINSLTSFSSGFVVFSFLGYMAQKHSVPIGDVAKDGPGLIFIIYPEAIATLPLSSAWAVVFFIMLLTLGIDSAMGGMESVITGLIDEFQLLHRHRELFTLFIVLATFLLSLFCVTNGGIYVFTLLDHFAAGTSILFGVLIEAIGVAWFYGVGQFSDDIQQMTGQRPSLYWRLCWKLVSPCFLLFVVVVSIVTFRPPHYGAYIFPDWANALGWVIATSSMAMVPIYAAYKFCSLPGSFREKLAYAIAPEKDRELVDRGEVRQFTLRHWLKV

Q: For `COC(=O)C1=C(c2cccc(Cl)c2)C2CCC1N2` (stereo unspecified), which Ki is on record?
A: Its Ki is 33.9 µM.

Q: For `COC(=O)C1=C(c2ccc(-c3ccccc3)cc2)C2CCC1N2` (stereo unspecified), which Ki is on record?
A: Its Ki is 24.5 µM.

Q: For `COC(=O)C1=C(c2ccc(-c3ccccc3)cc2)C2CCC1C2` (stereo unspecified), which Ki is on record?
A: Its Ki is 603 µM.

Q: With `COC(=O)C1=C(c2ccccc2)C2CCC1C2` (stereo unspecified) as the molecule, how does the Ki read?
A: Its Ki is 646 µM.

Q: Which Ki does the source give for `COC(=O)C1=C(c2ccc3ccccc3c2)C2CCC1N2` (stereo unspecified) here?
A: Its Ki is 1.74 µM.

Q: For `COC(=O)C1=C(c2ccc(Cl)cc2)C2CCC1O2` (stereo unspecified), which Ki is on record?
A: Its Ki is 18.2 µM.

Q: With `COC(=O)C1=C(c2ccc3ccccc3c2)CCCC1` as the molecule, how does the Ki read?
A: Its Ki is 11.7 µM.

Q: Which Ki does the source give for `COC(=O)C1=C(c2ccc(Cl)cc2Cl)C2CCC1C2` (stereo unspecified) here?
A: The Ki was 22.9 µM.

Q: How did the Ki turn out when `COC(=O)C1=C(c2cccc(Cl)c2)CCC1` was run?
A: Its Ki is 34.7 µM.

Q: `COC(=O)C1=C(c2ccc(C(C)=O)cc2)CCC1` was tested. Which Ki did it give?
A: The Ki was 331 µM.

Q: With `COC(=O)C1=C(c2ccc3ccccc3c2)CCC1` as the molecule, how does the Ki read?
A: The Ki was 4.17 µM.

Q: With `COC(=O)C1=C(c2ccc(Cl)c(Cl)c2)C2CCC1C2` (stereo unspecified) as the molecule, how does the Ki read?
A: Its Ki is 6.76 µM.

Q: For `COC(=O)C1=C(c2ccc(Cl)c(Cl)c2)CCC1`, which Ki is on record?
A: Its Ki is 1.95 µM.

Q: Which Ki does the source give for `COC(=O)C1=C(c2ccccc2Cl)C2CCC1C2` (stereo unspecified) here?
A: Its Ki is 372 µM.

Q: For `COC(=O)C1=C(c2ccc3ccccc3c2)C2CCC1C2` (stereo unspecified), which Ki is on record?
A: Its Ki is 4.27 µM.

Q: With `COC(=O)C1=C(c2ccccc2)C2CCC1N2` (stereo unspecified) as the molecule, how does the Ki read?
A: The Ki was 447 µM.

Q: Which Ki does the source give for `COC(=O)C1=C(c2cccc(Cl)c2Cl)C2CCC1C2` (stereo unspecified) here?
A: Its Ki is 14.8 µM.

Q: How did the Ki turn out when `COC(=O)C1=C(c2cccc(Cl)c2)C2CCC1C2` (stereo unspecified) was run?
A: Its Ki is 105 µM.

Q: For `COC(=O)C1=C(c2ccc(Cl)c(Cl)c2)C2CCC1N2` (stereo unspecified), which Ki is on record?
A: The Ki was 1.1 µM.

Q: Which Ki does the source give for `COC(=O)C1=C(c2cccc(Cl)c2)CCCC1` here?
A: The Ki was 117 µM.

Q: Which Ki does the source give for `COC(=O)C1=C(c2ccc(Cl)cc2)C2CCC1C2` (stereo unspecified) here?
A: Its Ki is 25.1 µM.

Q: How did the Ki turn out when `COC(=O)C1=C(c2ccc(Cl)cc2)C2CCC1N2` (stereo unspecified) was run?
A: Its Ki is 26.9 µM.

same assay, conditions: read-out: Ki

Q: With `COC(=O)C1=C(c2ccc([N+](=O)[O-])cc2)C2CCC1N2` (stereo unspecified) as the molecule, how does the Ki read?
A: The Ki was 67.9 µM.

Q: `COC(=O)C1=C(c2cccc([N+](=O)[O-])c2)C2CCC1N2` (stereo unspecified) was tested. Which Ki did it give?
A: The Ki was 232 µM.

Q: With `COC(=O)C1=C(c2cc(C)c(C)cc2C)C2CCC1C2` (stereo unspecified) as the molecule, how does the Ki read?
A: The Ki was 32.2 µM.

Q: Which Ki does the source give for `COC(=O)C1=C(c2ccc(C)c(F)c2)C2CCC1C2` (stereo unspecified) here?
A: The Ki was 56 µM.
